# Assay results: ChEMBL document CHEMBL3576819, “Design, synthesis, biological evaluation and molecular docking studies of phenylpropanoid derivatives as potent anti-hepatitis B virus agents” (Eur J Med Chem, 2015)
# Legend:
# [1] = Selectivity index, ratio of CC50 for human HepG2.2.15 cells to IC50 for Hepatitis B virus infected in human HepG2.2.15 cells assessed as inhibition of HBeAg secretion; assay type: functional
# Summary of the method: (§1)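 Selectivity index computed as CC50/IC50, with CC50 from cell death of HepG2.2.15 cells after 9 days of treatment (OD 450 nm) and IC50 from 50% inhibition of HBeAg or HBsAg secretion in the same cells; medium with drug renewed every 3 d.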
# [2] = Selectivity index, ratio of CC50 for human HepG2.2.15 cells to IC50 for Hepatitis B virus infected in human HepG2.2.15 cells assessed as inhibition of HBsAg secretion; assay type: functional; summary of the method: as §1
# Hepatitis B virus [3] = assay: Antiviral activity against Hepatitis B virus infected in human HepG2.2.15 cells assessed as inhibition of HBsAg secretion by ELISA; assay type: functional, organism-based; settings: HepG2 2.2.15
# Summary of the method: (§2)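 HepG2.2.15 cells (MEM, 10% FBS, 380 µg/ml G418) seeded at 1×10^5 cells/ml, held 24 h at 37 °C, then treated with various drug concentrations; medium with drug renewed every 3 d for up to 9 d. Culture medium sampled on days 3, 6 and 9, stored at -20 °C, and assayed for secreted antigen. Lamivudine as positive control; IC50 = 50% inhibition of secretion; means of at least two experiments.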
# [4] = Cytotoxicity against human HepG2.2.15 cells assessed as cell death after 9 days by MTT assay; assay type: cell-based, HepG2 2.2.15
# Summary of the method: (§3)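 HepG2.2.15 cells (MEM, 10% FBS, 380 µg/ml G418, 37 °C, 5% CO2) seeded at 1×10^5 cells/ml, cultured 24 h, then exposed to various drug concentrations; drug-containing medium renewed every 3 d. OD read at 450 nm after 9 days; percent cell death calculated; CC50 = concentration killing 50% of cells. Means of at least two experiments.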
# Hepatitis B virus [5] = assay: Antiviral activity against Hepatitis B virus infected in human HepG2.2.15 cells assessed as inhibition of HBeAg secretion by ELISA; assay type: functional, organism-based; settings: HepG2 2.2.15; summary of the method: as §2
# Hepatitis B virus [6] = assay: Antiviral activity against Hepatitis B virus infected in human HepG2.2.15 cells assessed as inhibition of HBeAg secretion at 37.5 uM after 3 days by ELISA; assay type: functional; settings: HepG2 2.2.15, 72 h; summary of the method: as §2
# Hepatitis B virus [7] = assay: Antiviral activity against Hepatitis B virus infected in human HepG2.2.15 cells assessed as inhibition of HBsAg secretion at 75 uM after 9 days by ELISA; assay type: functional; settings: HepG2 2.2.15, 216 h; summary of the method: as §2
# Hepatitis B virus [8] = assay: Antiviral activity against Hepatitis B virus infected in human HepG2.2.15 cells assessed as inhibition of HBeAg secretion at 150 uM after 6 days by ELISA; assay type: functional; settings: HepG2 2.2.15, 144 h; summary of the method: as §2
# Hepatitis B virus [9] = assay: Antiviral activity against Hepatitis B virus infected in human HepG2.2.15 cells assessed as inhibition of HBeAg secretion at 150 uM after 3 days by ELISA; assay type: functional; settings: HepG2 2.2.15, 72 h; summary of the method: as §2
# Hepatitis B virus [10] = assay: Antiviral activity against Hepatitis B virus infected in human HepG2.2.15 cells assessed as inhibition of HBeAg secretion at 300 uM after 3 days by ELISA; assay type: functional; settings: HepG2 2.2.15, 72 h; summary of the method: as §2
# Hepatitis B virus [11] = assay: Antiviral activity against Hepatitis B virus infected in human HepG2.2.15 cells assessed as cell survival at 150 uM after 9 days (reference value: 100%); assay type: functional; settings: HepG2 2.2.15, 216 h; summary of the method: as §3
# Hepatitis B virus [12] = assay: Antiviral activity against Hepatitis B virus infected in human HepG2.2.15 cells assessed as inhibition of HBsAg secretion at 37.5 uM after 9 days by ELISA; assay type: functional; settings: HepG2 2.2.15, 216 h; summary of the method: as §2
# Hepatitis B virus [13] = assay: Antiviral activity against Hepatitis B virus infected in human HepG2.2.15 cells assessed as inhibition of HBsAg secretion at 300 uM after 9 days by ELISA; assay type: functional; settings: HepG2 2.2.15, 216 h; summary of the method: as §2
# Hepatitis B virus [14] = assay: Antiviral activity against Hepatitis B virus infected in human HepG2.2.15 cells assessed as inhibition of HBsAg secretion at 300 uM after 3 days by ELISA; assay type: functional; settings: HepG2 2.2.15, 72 h; summary of the method: as §2
# Hepatitis B virus [15] = assay: Antiviral activity against Hepatitis B virus infected in human HepG2.2.15 cells assessed as inhibition of HBeAg secretion at 75 uM after 9 days by ELISA; assay type: functional; settings: HepG2 2.2.15, 216 h; summary of the method: as §2
# Hepatitis B virus [16] = assay: Antiviral activity against Hepatitis B virus infected in human HepG2.2.15 cells assessed as inhibition of HBeAg secretion at 37.5 uM after 6 days by ELISA; assay type: functional; settings: HepG2 2.2.15, 144 h; summary of the method: as §2
# Hepatitis B virus [17] = assay: Antiviral activity against Hepatitis B virus infected in human HepG2.2.15 cells assessed as inhibition of HBsAg secretion at 75 uM after 6 days by ELISA; assay type: functional; settings: HepG2 2.2.15, 144 h; summary of the method: as §2
# Hepatitis B virus [18] = assay: Antiviral activity against Hepatitis B virus infected in human HepG2.2.15 cells assessed as cell survival at 75 uM after 9 days (reference value: 100%); assay type: functional; settings: HepG2 2.2.15, 216 h; summary of the method: as §3
# Hepatitis B virus [19] = assay: Antiviral activity against Hepatitis B virus infected in human HepG2.2.15 cells assessed as inhibition of HBsAg secretion at 300 uM after 6 days by ELISA; assay type: functional; settings: HepG2 2.2.15, 144 h; summary of the method: as §2
# Hepatitis B virus [20] = assay: Antiviral activity against Hepatitis B virus infected in human HepG2.2.15 cells assessed as inhibition of HBeAg secretion at 300 uM after 9 days by ELISA; assay type: functional; settings: HepG2 2.2.15, 216 h; summary of the method: as §2
# Hepatitis B virus [21] = assay: Antiviral activity against Hepatitis B virus infected in human HepG2.2.15 cells assessed as inhibition of HBsAg secretion at 75 uM after 3 days by ELISA; assay type: functional; settings: HepG2 2.2.15, 72 h; summary of the method: as §2
# Hepatitis B virus [22] = assay: Antiviral activity against Hepatitis B virus infected in human HepG2.2.15 cells assessed as inhibition of HBeAg secretion at 300 uM after 6 days by ELISA; assay type: functional; settings: HepG2 2.2.15, 144 h; summary of the method: as §2
# Hepatitis B virus [23] = assay: Antiviral activity against Hepatitis B virus infected in human HepG2.2.15 cells assessed as inhibition of HBsAg secretion at 150 uM after 6 days by ELISA; assay type: functional; settings: HepG2 2.2.15, 144 h; summary of the method: as §2
# Hepatitis B virus [24] = assay: Antiviral activity against Hepatitis B virus infected in human HepG2.2.15 cells assessed as cell survival at 37.5 uM after 9 days (reference value: 100%); assay type: functional; settings: HepG2 2.2.15, 216 h; summary of the method: as §3
# Hepatitis B virus [25] = assay: Antiviral activity against Hepatitis B virus infected in human HepG2.2.15 cells assessed as inhibition of HBsAg secretion at 37.5 uM after 6 days by ELISA; assay type: functional; settings: HepG2 2.2.15, 144 h; summary of the method: as §2
# Hepatitis B virus [26] = assay: Antiviral activity against Hepatitis B virus infected in human HepG2.2.15 cells assessed as inhibition of HBsAg secretion at 150 uM after 9 days by ELISA; assay type: functional; settings: HepG2 2.2.15, 216 h; summary of the method: as §2
# Hepatitis B virus [27] = assay: Antiviral activity against Hepatitis B virus infected in human HepG2.2.15 cells assessed as inhibition of HBsAg secretion at 150 uM after 3 days by ELISA; assay type: functional; settings: HepG2 2.2.15, 72 h; summary of the method: as §2
# Hepatitis B virus [28] = assay: Antiviral activity against Hepatitis B virus infected in human HepG2.2.15 cells assessed as inhibition of HBeAg secretion at 37.5 uM after 9 days by ELISA; assay type: functional; settings: HepG2 2.2.15, 216 h; summary of the method: as §2
# Hepatitis B virus [29] = assay: Antiviral activity against Hepatitis B virus infected in human HepG2.2.15 cells assessed as inhibition of HBeAg secretion at 75 uM after 6 days by ELISA; assay type: functional; settings: HepG2 2.2.15, 144 h; summary of the method: as §2
# Hepatitis B virus [30] = assay: Antiviral activity against Hepatitis B virus infected in human HepG2.2.15 cells assessed as inhibition of HBeAg secretion at 150 uM after 9 days by ELISA; assay type: functional; settings: HepG2 2.2.15, 216 h; summary of the method: as §2
# Hepatitis B virus [31] = assay: Antiviral activity against Hepatitis B virus infected in human HepG2.2.15 cells assessed as cell survival at 300 uM after 9 days (reference value: 100%); assay type: functional; settings: HepG2 2.2.15, 216 h; summary of the method: as §3
# Hepatitis B virus [32] = assay: Antiviral activity against Hepatitis B virus infected in human HepG2.2.15 cells assessed as inhibition of HBeAg secretion at 75 uM after 3 days by ELISA; assay type: functional; settings: HepG2 2.2.15, 72 h; summary of the method: as §2
structure (smiles),measurement,setting,value
O=C(O)/C=C/c1ccc2c(c1)OCO2,Ratio CC50/IC50,[1],0.96
same,Ratio CC50/IC50,[2],1.16
same,IC50,Hepatitis B virus [3],433 µM
same,CC50 at 216 h,[4],503 µM
same,IC50,Hepatitis B virus [5],526 µM
COc1cc(/C=C/C(=O)O/N=C/c2ccccn2)cc(OC)c1OC,inhibition at 37.5 µM,Hepatitis B virus [6],13.4%
same,inhibition at 75 µM,Hepatitis B virus [7],39.2%
same,Ratio CC50/IC50,[1],5.25
same,inhibition at 150 µM,Hepatitis B virus [8],35.1%
same,inhibition at 150 µM,Hepatitis B virus [9],28.2%
same,inhibition at 300 µM,Hepatitis B virus [10],34.2%
same,viability at 150 µM,Hepatitis B virus [11],98.1%
same,inhibition at 37.5 µM,Hepatitis B virus [12],24.1%
same,Ratio CC50/IC50,[2],5.52
same,inhibition at 300 µM,Hepatitis B virus [13],66.7%
same,inhibition at 300 µM,Hepatitis B virus [14],15.1%
same,IC50,Hepatitis B virus [3],143 µM
same,inhibition at 75 µM,Hepatitis B virus [15],41.2%
same,inhibition at 37.5 µM,Hepatitis B virus [16],21.4%
same,inhibition at 75 µM,Hepatitis B virus [17],17.2%
same,viability at 75 µM,Hepatitis B virus [18],107%
same,inhibition at 300 µM,Hepatitis B virus [19],40.5%
same,inhibition at 300 µM,Hepatitis B virus [20],61.1%
same,inhibition at 75 µM,Hepatitis B virus [21],2.96%
same,inhibition at 300 µM,Hepatitis B virus [22],53.6%
same,CC50 at 216 h,[4],787 µM
same,inhibition at 150 µM,Hepatitis B virus [23],29.6%
same,viability at 37.5 µM,Hepatitis B virus [24],108%
same,inhibition at 37.5 µM,Hepatitis B virus [25],12.7%
same,inhibition at 150 µM,Hepatitis B virus [26],47.3%
same,inhibition at 150 µM,Hepatitis B virus [27],8.39%
same,IC50,Hepatitis B virus [5],150 µM
same,inhibition at 37.5 µM,Hepatitis B virus [28],30.2%
same,inhibition at 75 µM,Hepatitis B virus [29],29.2%
same,inhibition at 150 µM,Hepatitis B virus [30],47.9%
same,viability at 300 µM,Hepatitis B virus [31],89%
same,inhibition at 75 µM,Hepatitis B virus [32],20.3%
COc1cc(C=O)cc(OC)c1OC,CC50 at 216 h,[4],> 1500 µM
COc1cc(C=O)cc2c1OCO2,CC50 at 216 h,[4],1080 µM
COc1cc(/C=C/C(=O)O)cc2c1OCO2,Ratio CC50/IC50,[1],1.4
same,Ratio CC50/IC50,[2],1.62
same,IC50,Hepatitis B virus [3],411 µM
same,CC50 at 216 h,[4],667 µM
same,IC50,Hepatitis B virus [5],477 µM
O/N=C/c1ccco1,Ratio CC50/IC50,[1],0.91
same,Ratio CC50/IC50,[2],1.01
same,IC50,Hepatitis B virus [3],480 µM
same,CC50 at 216 h,[4],475 µM
same,IC50,Hepatitis B virus [5],519 µM
